Test results reported in ChEMBL document CHEMBL1124161, “4-Hydroxy-3-quinolinecarboxamides with antiarthritic and analgesic activities” (J Med Chem, 1988).
The source made the active and inactive calls. The rule behind the calls is not given here.

Tests used:
[1] = test system: Mus musculus; test: Analgesic activity against acetic acid induced writhing test in mouse after peroral administration; format: functional
[2] = test system: Rattus norvegicus; test: Antiinflammatory activity against carrageenan-induced foot edema in rat after peroral administration at 25 mg/kg; IA=Inactive; format: functional, organism-based; set-up: dose 25 mg/kg
[3] = test system: Rattus norvegicus; test: Anti-arthritis activity against adjuvant-induced arthritis in rats after peroral administration; format: functional
Outline: (§1)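 Groups of five male Lewis rats, 40–50 days old, given intraplantar injection in right hind paw of 0.6 mg Mycobacterium butyricum in 0.1 mL Bayol 55. Drug given in food from adjuvant day to day 17. Injected and noninjected hind paw volumes measured day 17 against normal controls. ED50 by least-squares curve fitting or Litchfield–Wilcoxon probit.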

[4] = species on record: Rattus norvegicus; test: Antiarthritis activity against adjuvant-induced arthritis in rats; format: functional; outline: as §1
[5] = Mus musculus, po, read-out: ED50
[6] = Rattus norvegicus, po, read-out: ED50

Row | SMILES | ED50 [1, 5] | other results
1 | Cn1nccc1NC(=O)c1cnc2c(C(F)(F)F)cccc2c1O | 50 mg/kg | 
2 | CC(C)c1nc2c(C(F)(F)F)cccc2c(O)c1C(=O)Nc1nccs1 | 5 mg/kg | 
3 | O=C(Nc1nccs1)c1c(CCl)nc2c(C(F)(F)F)cccc2c1O | 25 mg/kg | ED50 [2]: inactive
4 | O=C(Nc1nccs1)c1cnc2ccc(C(F)(F)F)cc2c1O | 40 mg/kg | 
5 | O=C(Nc1nccs1)c1c(C(F)F)nc2c(C(F)(F)F)cccc2c1O | 5 mg/kg | 
6 | CCC(OC(=O)c1ccccc1)c1nc2c(C(F)(F)F)cccc2c(O)c1C(=O)Nc1nccs1 (centres undefined) | > 100 mg/kg | ED50 [3, 6]: > 5 mg/kg
7 | CCC(=O)OC(CC)c1nc2c(C(F)(F)F)cccc2c(O)c1C(=O)Nc1nccs1 (stereo in doubt; 103) |  | ED50 [1]: >50 mg/kg; ED50 [3]: >5 mg/kg
8 | Cn1ccnc1NC(=O)c1cnc2c(C(F)(F)F)cccc2c1O | 16 mg/kg | 
9 | O=C(Nc1nccs1)c1c(C(Cl)Cl)nc2c(F)cccc2c1O | 25 mg/kg | ED50 [2]: inactive
10 | O=C(Nc1nccs1)c1c(C(F)(F)F)nc2c(Cl)ccc(C(F)(F)F)c2c1O | > 50 mg/kg | 
11 | O=C(Nc1nccs1)c1cnc2ccccc2c1O | > 10 mg/kg | 
12 | CCc1nc2c(C(F)(F)F)cccc2c(O)c1C(=O)Nc1ccccn1 | 18 mg/kg | 
13 | CC(C)c1ccc2ncc(C(=O)Nc3nccs3)c(O)c2c1 | 25 mg/kg | 
14 | O=C(Nc1ncco1)c1c(C(F)(F)F)nc2c(C(F)(F)F)cccc2c1O | > 100 mg/kg | 
15 | CCC(=O)OC(c1nc2c(C(F)(F)F)cccc2c(O)c1C(=O)Nc1nccs1)C(C)C (centres undefined) | > 100 mg/kg | ED50 [3, 6]: ≥ 5 mg/kg
16 | CC(C)(C)c1nc2c(C(F)(F)F)cccc2c(O)c1C(=O)Nc1nccs1 | > 100 mg/kg | 
17 | O=C(Nn1ccnn1)c1cnc2c(C(F)(F)F)cccc2c1O | > 50 mg/kg | 
18 | CC(C)C(O)c1nc2c(C(F)(F)F)cccc2c(O)c1C(=O)Nc1nccs1 (centres undefined) | 20 mg/kg | ED50 [4]: 0.4 mg/kg
19 | CCC(=O)OC(CC)c1nc2c(C(F)(F)F)cccc2c(O)c1C(=O)Nc1nccs1 (stereo in doubt; 104) |  | ED50 [1]: 15 mg/kg; ED50 [3]: 0.6 mg/kg
20 | Cc1cc(NC(=O)c2c(C(F)(F)F)nc3c(C(F)(F)F)cccc3c2O)no1 | > 50 mg/kg | 
21 | C[C@H](N)c1nc2c(C(F)(F)F)cccc2c(O)c1C(=O)Nc1nccs1 | 30 mg/kg | ED50 [3, 6]: 7 mg/kg
22 | CC(Cl)c1nc2c(C(F)(F)F)cccc2c(O)c1C(=O)Nc1nccs1 (centres undefined) |  | ED50 ([1]; read-out: ED50): 25 mg/kg
23 | O=C(Nc1nccs1)c1c(C(Cl)Cl)nc2ccccc2c1O | > 25 mg/kg | 
24 | CC(C)Cc1nc2c(C(F)(F)F)cccc2c(O)c1C(=O)Nc1nccs1 | 30 mg/kg | 
25 | O=C(NC1CCCCC1)c1cnc2c(C(F)(F)F)cccc2c1O | > 50 mg/kg | 
26 | CCc1nc2c(C(F)(F)F)cccc2c(O)c1C(=O)Nc1cc(C)on1 | > 50 mg/kg | 
27 | O=C(Nc1ccccc1)c1cnc2c(C(F)(F)F)cccc2c1O | > 50 mg/kg | 

Row | SMILES | ED50 [1, 5] | other results
28 | CC(O)c1nc2c(C(F)(F)F)cccc2c(O)c1C(=O)Nc1nccs1 (centres undefined) | 1.2 mg/kg | ED50 [4]: ≥ 5 mg/kg
29 | O=C(Nc1ncc[nH]1)c1cnc2c(C(F)(F)F)cccc2c1O | 18 mg/kg | 
30 | Cn1ccnc1NC(=O)c1c(C(Cl)Cl)nc2c(C(F)(F)F)cccc2c1O | > 25 mg/kg | ED50 [2]: inactive
31 | CC(O)c1nc2ccccc2c(O)c1C(=O)Nc1nccs1 (centres undefined) | > 100 mg/kg | ED50 [3, 6]: > 5 mg/kg
32 | CCc1nc2c(C(F)(F)F)cccc2c(O)c1C(=O)Nc1ncco1 | 15 mg/kg | 
33 | CCCC(O)c1nc2c(C(F)(F)F)cccc2c(O)c1C(=O)Nc1nccs1 (centres undefined) | 20 mg/kg | ED50 [4]: ≥ 20 mg/kg
34 | CCCc1nc2c(C(F)(F)F)cccc2c(O)c1C(=O)Nc1nccs1 | 15 mg/kg | 
35 | O=C(Nc1nccs1)c1c(C(F)(F)F)nc2ccc(Cl)cc2c1O | > 25 mg/kg | 
36 | CCC(O)c1nc2c(C(F)(F)F)cccc2c(O)c1C(=O)Nc1nccs1 (stereo in doubt; 91) |  | ED50 [1]: 1.8 mg/kg; ED50 [3]: 0.5 mg/kg
37 | CCC(OC(=O)C(C)(C)C)c1nc2c(C(F)(F)F)cccc2c(O)c1C(=O)Nc1nccs1 (centres undefined) |  | ED50 [3, 6]: 15 mg/kg
38 | CCC(OC(=O)/C=C/c1ccccc1)c1nc2c(C(F)(F)F)cccc2c(O)c1C(=O)Nc1nccs1 (centres undefined) | > 100 mg/kg | ED50 [3, 6]: 10 mg/kg
39 | CC(C)C(O)c1nc2c(C(F)(F)F)cccc2c(O)c1C(=O)Nc1ccccn1 (centres undefined) | > 50 mg/kg | ED50 [3, 6]: 5 mg/kg
40 | O=C(Nc1nccs1)c1c(C(F)(F)F)nc2ccc(C(F)(F)F)cc2c1O | 100 mg/kg | 
41 | O=C(Nc1nccs1)c1c(C(Cl)Cl)nc2ccc(Cl)cc2c1O | 25 mg/kg | 
42 | CCC(O)c1nc2c(C(F)(F)F)cccc2c(O)c1C(=O)Nc1ccccn1 (centres undefined) | 20 mg/kg | ED50 [3, 6]: ≥ 15 mg/kg
43 | O=C(NC1=NCCS1)c1cnc2c(C(F)(F)F)cccc2c1O | 15 mg/kg | 
44 | O=C(Nc1nccs1)c1c(C(F)(F)F)nc2cc(C(F)(F)F)ccc2c1O | 5 mg/kg | 
45 | O=C(Nc1ccccn1)c1cnc2c(C(F)(F)F)cccc2c1O | > 50 mg/kg | 
46 | O=C(Nc1nccs1)c1cnc2cc(C(F)(F)F)ccc2c1O | 100 mg/kg | 
47 | Cc1nc2c(C(F)(F)F)cccc2c(O)c1C(=O)Nc1nccs1 | 4 mg/kg | 
48 | O=C(Nc1nccs1)c1c(C(F)(F)C(F)(F)F)nc2c(C(F)(F)F)cccc2c1O | 20 mg/kg | 
49 | O=C(Nc1nccs1)c1c(C(F)(F)F)nc2c(Cl)cccc2c1O | 2 mg/kg | 
50 | O=C(Nc1ccccn1)c1c(C(F)(F)F)nc2c(C(F)(F)F)cccc2c1O | > 20 mg/kg | 
51 | CCC(O)c1nc2c(C(F)(F)F)cccc2c(O)c1C(=O)Nc1nccs1 (stereo in doubt; 90) |  | ED50 [1]: >20 mg/kg; ED50 [3]: >5 mg/kg
52 | CC(C)[C@H](N)c1nc2c(C(F)(F)F)cccc2c(O)c1C(=O)Nc1nccs1 | > 100 mg/kg | ED50 [3, 6]: ≥ 5 mg/kg
53 | O=C(Nc1nccs1)c1c(C(F)(F)F)nc2ccccc2c1O | 8 mg/kg | 
54 | CCc1nc2c(C(F)(F)F)cccc2c(O)c1C(=O)Nc1nccs1 | 3 mg/kg | 

Row | SMILES | ED50 [1, 5] | other results
55 | O=C(Nc1nccs1)c1c(C(Cl)Cl)nc2c(Cl)cccc2c1O | 25 mg/kg | ED50 [2]: inactive
56 | O=C(Nc1nccs1)c1c(C(F)(F)F)nc2c(F)cccc2c1O | 5 mg/kg | 
57 | CCC(OC(=O)c1cccnc1)c1nc2c(C(F)(F)F)cccc2c(O)c1C(=O)Nc1nccs1 (centres undefined) | > 20 mg/kg | ED50 [3, 6]: > 1 mg/kg
58 | CCCC(=O)OC(CC)c1nc2c(C(F)(F)F)cccc2c(O)c1C(=O)Nc1nccs1 (centres undefined) | 4 mg/kg | ED50 [3, 6]: 1.3 mg/kg
59 | Cc1nc2c(C(F)(F)F)cccc2c(O)c1C(=O)Nc1ccccn1 | 5 mg/kg | 
60 | O=C(Nc1nc2ccccc2s1)c1c(C(Cl)Cl)nc2c(C(F)(F)F)cccc2c1O | > 25 mg/kg | ED50 [2]: inactive
61 | O=C(Nc1ccccn1)c1c(C(Cl)Cl)nc2c(C(F)(F)F)cccc2c1O | 20 mg/kg | 
62 | COc1ccc2nc(C(F)(F)F)c(C(=O)Nc3nccs3)c(O)c2c1 | 30 mg/kg | 
63 | O=C(Nc1nccs1)c1c(C(F)(F)F)nc2c([S+]([O-])C(F)(F)F)cccc2c1O (centres undefined) | 20 mg/kg | 
64 | CC(=O)OC(c1nc2c(C(F)(F)F)cccc2c(O)c1C(=O)Nc1nccs1)C(C)C (centres undefined) | > 100 mg/kg | ED50 [3, 6]: ≥ 5 mg/kg
65 | O=C(Nc1nccs1)c1cnc2c(Cl)cccc2c1O | 100 mg/kg | 
66 | O=C(Nc1ncco1)c1c(C(Cl)Cl)nc2c(C(F)(F)F)cccc2c1O | > 25 mg/kg | ED50 [2]: inactive
67 | O=C(Nc1nccs1)c1cnc2c(SC(F)(F)F)cccc2c1O | > 50 mg/kg | 
68 | O=C(Nc1nccs1)c1cnc2c(OC(F)(F)F)cccc2c1O | > 50 mg/kg | 
69 | CC(O)c1nc2c(C(F)(F)F)cccc2c(O)c1C(=O)Nc1ccccn1 (centres undefined) | > 50 mg/kg | 
70 | O=C(Nc1nccs1)c1c(C(F)(F)F)nc2cc(Cl)ccc2c1O | > 25 mg/kg | 
71 | O=C(Nc1nccs1)c1cnc2ccc(Cl)cc2c1O | 50 mg/kg | 
72 | O=C(Nc1nccs1)c1c(C(F)(F)F)nc2cccc(C(F)(F)F)c2c1O | 20 mg/kg | 
73 | O=C(Nc1nccs1)c1c(C(Cl)Cl)nc2cc(Cl)ccc2c1O | > 100 mg/kg | 
74 | CCc1nc2c(C(F)(F)F)cccc2c(O)c1C(=O)Nc1nccn1C | 50 mg/kg | 
75 | O=C(Nc1ncco1)c1cnc2c(C(F)(F)F)cccc2c1O | > 100 mg/kg | 
76 | O=C(Nc1ncccn1)c1cnc2c(C(F)(F)F)cccc2c1O | 50 mg/kg | 
77 | COc1cccc2c(O)c(C(=O)Nc3nccs3)cnc12 | > 50 mg/kg | 
78 | O=C(Nc1nccs1)c1c(C(F)(F)F)nc2c(SC(F)(F)F)cccc2c1O | 4 mg/kg | 
79 | CC[C@H](NC(C)=O)c1nc2c(C(F)(F)F)cccc2c(O)c1C(=O)Nc1nccs1 | 5 mg/kg | ED50 [3, 6]: 1.5 mg/kg
